Screening results from PubChem.
CSC inhib: cancer stem cell inhibition; cancer stem cell-like cells viability, luminescence; inhibition, % at 7.5 µM; actives 1.1% (n = 300,000); in the data active = inhibition above about 75%; inconclusive = no clear call, values can overlap the other calls; tested in HMLE shEcad cells
Calb FLC: affects C. albicans growth with fluconazole. C. albicans CaCi-2 (fluconazole-resistant clinical isolate) + fluconazole, Alamar Blue growth, 48 h. growth inhibition, % (concentration not given with the values). actives 0.57% (n = 300,000);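 active = growth inhibition above about 58% in most replicates, limit read from the data, passing the limit was not always enough; inconclusive = exactly half the replicates above a set limit; inactive = most replicates below a set limit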;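 also: all wells also contain fluconazole at 8 µg/ml as a sub-toxic cotreatment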
SKKanGAS inh: blocks kanamycin growth of S. pyogenes SKKanGAS strain | actives 1.3% (n = 300,000) | BacTiter-Glo, 6 h | inhibition, % at 7.5 µM | AID 1662;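 active = mean replicate score, as percent of positive control median, at least 50; inconclusive = mean below 50 but one replicate at or above 50; inactive = mean and every replicate below 50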;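 also: strain carries kanamycin resistance gene driven by streptokinase promoter and grows in 40 µg/ml kanamycin; loss of luminescence reflects streptokinase promoter inhibition or plain growth inhibition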
Beta apoptosis: beta cell apoptosis inhibition. actives 0.8% (n = 300,000). protection from apoptosis, % (test concentration not listed). INS-1E cytokine-induced death, ATP luminescence, 48 h; percent of positive-control rescue, neutral wells zero. AID 435005;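 active = Every replicate reaches about 75%, or at least half do and their mean reaches it too, limit read from the data; inconclusive = At least half of replicates reach the limit but their mean does not; inactive = Under half of replicates reach the limit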;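 also: higher means more ATP so stronger rescue from cytokine killing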
T cruzi repl: blocks replication of Trypanosoma cruzi. T. cruzi beta-gal in NIH3T3, luminescence, 90 h. inhibition, % (test concentration not listed). actives 1.4% (n = 300,000). AID 1885;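 active = mean inhibition across valid replicates above about 55%, limit read from the data; inconclusive = mean below that limit but half or more replicates reach it; inactive = mean below it, under half of replicates reach it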;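 also: signal also drops with host cell toxicity which is not excluded here; higher percent means less beta-gal luminescence so fewer parasites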
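Material: NIH/3T3 host cells with β-galactosidase reporter T. cruzi; Input: 5,000 host fibroblasts per well; Medium: DMEM, 2% fetal bovine serum; Compound: 50 nL DMSO compound solution per well; Schedule: 3 h host attachment, then at least 90 h co-culture; Detection: luminescent β-galactosidase signal after 60 min lysis.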
Mdm2-MdmX inh: human Mdm2/MdmX binding inhibition. SaOS-2 split-luciferase Mdm2/MdmX complementation, luminescence. O15151+Q00987. AID 485346. actives 3% (n = 330,000). inhibition, % at 8 µM;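 active = inhibition of at least 50% at 8 µM in the primary screen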
Target sequence (O15151 whole entry, looked up): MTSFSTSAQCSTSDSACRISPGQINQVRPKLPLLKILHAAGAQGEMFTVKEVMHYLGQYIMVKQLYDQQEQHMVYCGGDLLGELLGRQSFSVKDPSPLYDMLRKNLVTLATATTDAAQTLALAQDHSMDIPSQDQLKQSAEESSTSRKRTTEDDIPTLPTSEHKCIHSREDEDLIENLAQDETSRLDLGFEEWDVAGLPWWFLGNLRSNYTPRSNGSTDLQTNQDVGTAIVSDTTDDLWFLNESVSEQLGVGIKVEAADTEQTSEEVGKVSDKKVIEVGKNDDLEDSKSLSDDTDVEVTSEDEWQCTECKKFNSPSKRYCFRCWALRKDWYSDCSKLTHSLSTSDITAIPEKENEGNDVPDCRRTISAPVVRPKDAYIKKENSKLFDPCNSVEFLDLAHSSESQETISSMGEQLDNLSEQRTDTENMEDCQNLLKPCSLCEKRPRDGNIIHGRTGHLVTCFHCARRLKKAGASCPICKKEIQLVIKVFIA
Target sequence (Q00987 whole entry, looked up): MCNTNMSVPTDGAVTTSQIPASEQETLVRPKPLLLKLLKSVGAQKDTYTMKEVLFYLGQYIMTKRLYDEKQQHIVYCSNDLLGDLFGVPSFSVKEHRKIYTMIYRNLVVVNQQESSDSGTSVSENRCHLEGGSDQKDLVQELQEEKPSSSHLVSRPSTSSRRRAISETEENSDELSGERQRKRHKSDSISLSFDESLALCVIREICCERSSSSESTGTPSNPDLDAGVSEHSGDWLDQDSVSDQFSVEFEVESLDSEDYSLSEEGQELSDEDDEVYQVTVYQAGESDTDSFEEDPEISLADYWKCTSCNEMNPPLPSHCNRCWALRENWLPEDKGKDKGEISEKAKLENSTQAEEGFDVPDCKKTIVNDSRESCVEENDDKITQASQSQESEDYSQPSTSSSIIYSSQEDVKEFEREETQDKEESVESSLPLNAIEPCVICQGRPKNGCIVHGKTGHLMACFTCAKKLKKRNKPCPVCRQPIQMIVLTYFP
Mdm2 MdmX conf: confirmation of human Mdm2/MdmX interaction inhibitors | Mdm2-MdmX binding, luminescent assay | actives 55% (n = 10,000) | shares compounds with Mdm2-MdmX inh | inhibition, % at 8 µM; in the data active = inhibition above about 40%
FLuc counter: counter-screen for Mdm2/MdmX inhibitors: full-length luciferase. shares compounds with Mdm2-MdmX inh. SaOS-2 full-length luciferase counterscreen, luminescence. inhibition, % at 8 µM. actives 77% (n = 6,200);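 active = mean inhibition at 8 µM reaching about 37%, which flags the compound as non-specific, limit read from the data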;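 also: p53-null SaOS-2 cells with luciferase driven by a doxycycline-inducible promoter; compound on cells about two nights before reading with doxycycline added after day one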
A number is an active result; – = inactive; ? = inconclusive; · = not tested or not shown. Most compounds without a hit are left out; they make up all but 5.7% or so of the library.

SMILES	CSC inhib	Calb FLC	SKKanGAS inh	Beta apoptosis	T cruzi repl	Mdm2-MdmX inh	Mdm2 MdmX conf	FLuc counter
N=c1n(CCN2CCCC2)c2ccccc2n1CC(O)c1ccc(Cl)c(Cl)c1 (stereo not given)	–	–	–	–	–	96	99	104
Cc1oc2cc(O)cc(C)c2c(=O)c1-c1cnn(-c2ccccc2)c1	–	–	–	–	–	58	–	·
O=C(C1CCCO1)N1CCN(C(=S)Nc2cc(F)cc(F)c2)CC1 (stereo not given)	–	–	–	–	–	–	·	·
O=C(NCCN1CCOCC1)NC1(C(F)(F)F)Oc2ccc(Cl)cc2O1 (stereo not given)	?	–	–	–	–	·	·	·
O=C(COC(=O)c1cnccn1)Nc1ncc(Cl)cc1Cl	–	–	–	–	–	–	·	·
CC[C@]1(C(=O)OC)[C@H]2C(=O)N(Cc3ccccc3)C(=O)[C@H]2[C@H]2CN=C(SCc3ccc(C(=O)OC)cc3)N21	·	·	·	·	·	–	·	·
CCOc1cc(C=C(C(=O)OC)C(=O)OC)ccc1OCc1ccc([N+](=O)[O-])cc1	–	·	·	–	·	96.4	74.9	44.0
CCC(=O)NC(c1ccco1)c1cc(Cl)c2cccnc2c1OC (stereo not given)	–	·	·	–	·	–	·	·
Cc1cccc(/C=C2/Sc3ccc(C(=O)NCCCN4CCOCC4)cc3NC2=O)c1	114.8	–	–	–	–	52.7	–	·
Cc1oc2c(Cl)c(Cl)c(O)c(CN(C)C)c2c1C(=O)c1ccc(Cl)cc1	–	–	–	–	–	59.5	66.2	–
C#CCOCCOCCOCCNc1nc(N2CCN(C(=O)[C@H](CCCCN)n3cc(CC(C)O)nn3)CC2)nc(N2CCN(C(=O)[C@H](CCCCN)n3cc(CC(C)O)nn3)CC2)n1 (stereo not given in full)	–	·	·	–	·	–	·	·
CCNC(=O)c1ccccc1CCc1ccccc1	–	–	–	–	–	–	·	·
N#Cc1ccc(/C=C\c2nccc3c2[nH]c2ccccc23)cc1	–	–	–	–	–	51	–	·
Cc1ccc(NC(=O)CSc2nc3ccccc3c3nc4ccccc4n23)cc1	–	–	–	–	–	80.9	58.0	69.9
Cc1ccc(NC(=O)CSc2nc(-c3ccco3)nc3cc(=O)[nH]n23)c(Cl)c1	–	–	–	–	–	–	·	·
CC(C)(C)c1nc(SCC(=O)N2CCCC2)c2ccccc2n1	–	–	–	–	–	–	·	·
CCOC(=O)CSc1cccc2cccnc12	–	–	–	–	–	77.3	–	·
COc1ccc(-c2oc3ncn(CCN4CCOCC4)c(=N)c3c2-c2ccc(OC)cc2)cc1	–	–	–	–	–	57	–	49
CC(Oc1ccccc1)C(=O)Nc1ccc(NC(=O)c2ccccc2)cc1 (stereo not given)	–	–	–	–	–	66	–	52
CCN1CCN(CCCNC(=O)c2ccc3c(c2)N(Cc2ccc(C)cc2)CCS3)CC1	–	–	–	–	–	51.0	–	·
Fc1ccc2[nH]c3c(N4CCc5ccccc5C4)ncnc3c2c1	?	–	–	127.3	–	56.9	–	·
CCCCn1cnc2c(c(-c3ccccc3)c(-c3ccccc3)n2Cc2ccco2)c1=N	87	–	–	114	–	98	73	60
Cc1ccc(NC(=O)CSc2ncccn2)cc1S(=O)(=O)N1CCCCC1	–	–	–	–	–	–	·	·
CCOCCCNC(=O)/C(C#N)=C/c1ccc(Cl)c([N+](=O)[O-])c1	–	–	–	–	–	73	–	·
CN(C)CCCn1c(=O)n(CCc2ccccc2)c(=O)c2c3c(sc21)CCCCC3	–	–	–	·	61	77	–	·
SMILES	CSC inhib	Calb FLC	SKKanGAS inh	Beta apoptosis	T cruzi repl	Mdm2-MdmX inh	Mdm2 MdmX conf	FLuc counter
Cc1cc(Nc2ccccc2)n(-c2nc3ccccc3[nH]2)n1	–	–	114.0	–	–	52.8	–	·
Cc1noc(C)c1C(=O)Nc1cc(S(=O)(=O)N2CCCCC2)ccc1N(C)C	·	·	·	·	·	–	·	·
COCCn1c(N)c(C(=O)c2cccc(S(=O)(=O)N3CCCCCC3)c2)c(=O)[nH]c1=O	·	·	·	–	·	–	·	·
CCn1ccnc1CN1CCN(CC(C)C)C(CCO)C1 (stereo not given)	–	–	–	–	–	–	·	·
OC(CNCC1CCCO1)Cn1c2ccccc2c2ccccc21 (stereo not given)	–	–	–	–	–	–	·	·
COc1ccc2c(c1)OC[C@H]1[C@H]2N2C(=O)[C@H](C)NC(=O)[C@@]2(C)[C@H]1c1ccccc1	–	·	·	–	·	–	·	·
COc1ccc(CC(=O)Nc2nnc(CC(C)C)s2)cc1S(=O)(=O)N1CCOCC1	·	·	·	·	·	–	·	·
O=C(N/N=C/c1ccc(O)c(O)c1)NC12CC3CC(CC(C3)C1)C2	–	–	–	–	–	–	·	·
O=C1CCCc2c1cc(C(=O)Nc1ccc(Br)cn1)c(=O)n2-c1ccccc1	–	–	–	–	–	57	–	·
Cc1cc(Nc2cccc(F)c2)nc(NCc2ccccc2)n1	–	–	–	106	–	66	–	·
Cc1ccc(NC(=O)CSc2nc3ccccc3c(=O)n2CCCC(=O)NCCCN2CCOCC2)cc1	–	–	–	–	–	–	·	·
N=c1c2ccccc2nc2n1CCCCCCCCCCC2	–	–	–	97	–	59	–	·
O=C(N/N=C/c1ccccn1)c1cc(-c2ccc(Br)cc2)nc2ccccc12	–	–	106.6	–	–	83.8	–	46.4
Cc1cccc(C)c1NC(=O)CNCC(=O)N(C)C	–	–	–	–	–	–	·	·
C=C1CCC[C@]2(C)C[C@H]3OC(=O)C(CN4CCCCC4CO)[C@H]3CC12 (stereo not given in full)	–	–	–	–	–	66	55	38
CC(C)(C)OC(=O)n1cc(CCO)c2ccccc21	–	·	·	–	·	–	·	·
Cc1onc(-c2c(Cl)cccc2Cl)c1C(=O)N[C@@H]1C(=O)N2[C@@H]1SC(C)(C)[C@@H]2C(=O)O	–	–	–	–	–	–	·	·
COc1ccc(N(C)C2=NS(=O)(=O)c3ccccc32)cc1	–	–	–	–	–	52	69	55
C(=N\NC(=Nc1ccccc1)c1ccccn1)/c1ccccn1	–	–	–	–	–	–	·	·
O=C(CN(Cc1ccco1)Cc1cccs1)N1CCN(S(=O)(=O)c2cccc(F)c2)CC1	–	·	·	–	·	–	·	·
O=C1/C(=C/c2cccs2)SC(=S)N1CCCC(=O)N(CCO)c1ccccc1	–	–	–	–	–	53	–	·
